# Results published in ChEMBL document CHEMBL5230175, “The war on hTG2: warhead optimization in small molecule human tissue transglutaminase inhibitors” (RSC Med Chem, 2023).
# Tests used:
# [1] = molecular target: T1, Protein-glutamine gamma-glutamyltransferase (Homo sapiens, UniProt P21980); test: Irreversible inhibition of human recombinant tissue transglutaminase expressed in Escherichia coli using Cbz-Glu-(gamma-p-nitrophenylester)Gly (AL5) as substrate assessed as substrate hydrolysis by measuring KI incubated for 20 mins by colorimetric analysis
# T1 sequence (P21980 whole entry): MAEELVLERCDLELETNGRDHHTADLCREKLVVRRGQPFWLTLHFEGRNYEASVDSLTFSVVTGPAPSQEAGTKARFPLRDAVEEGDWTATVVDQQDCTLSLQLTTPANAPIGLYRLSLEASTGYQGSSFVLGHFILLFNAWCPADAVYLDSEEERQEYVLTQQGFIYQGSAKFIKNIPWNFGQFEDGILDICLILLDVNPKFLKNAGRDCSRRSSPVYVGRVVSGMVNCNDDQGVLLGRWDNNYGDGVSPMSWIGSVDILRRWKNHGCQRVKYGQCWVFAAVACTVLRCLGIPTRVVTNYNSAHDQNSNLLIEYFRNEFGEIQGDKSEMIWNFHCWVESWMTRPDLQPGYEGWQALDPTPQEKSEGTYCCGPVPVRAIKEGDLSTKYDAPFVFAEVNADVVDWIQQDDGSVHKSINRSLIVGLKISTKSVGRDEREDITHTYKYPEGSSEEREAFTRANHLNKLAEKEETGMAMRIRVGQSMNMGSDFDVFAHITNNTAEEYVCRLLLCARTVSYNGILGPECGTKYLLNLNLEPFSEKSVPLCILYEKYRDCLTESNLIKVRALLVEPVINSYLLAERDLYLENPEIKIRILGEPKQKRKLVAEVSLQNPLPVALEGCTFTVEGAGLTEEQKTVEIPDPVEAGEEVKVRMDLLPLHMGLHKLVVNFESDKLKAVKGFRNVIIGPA
# [2] = molecular target: T2, Protein-glutamine gamma-glutamyltransferase (Homo sapiens) (UniProt P21980); test: Inhibition of human recombinant tissue transglutaminase expressed in Escherichia coli using Cbz-Glu-(gamma-p-nitrophenylester)Gly (AL5) as substrate assessed as substrate hydrolysis by measuring Kinact incubated for 20 mins by colorimetric analysis
# T2 sequence (whole entry): T1 sequence (P21980 whole entry)
# [3] = molecular target: T2, Protein-glutamine gamma-glutamyltransferase (Homo sapiens); test: Irreversible inhibition of human TG2 using Cbz-Glu-(gamma-p-nitrophenylester)Gly (AL5) as substrate assessed as substrate hydrolysis by measuring observed binding constant incubated for 20 mins by colorimetric assay
# [4] = molecular target: T3, Protein-glutamine gamma-glutamyltransferase K (Homo sapiens) (UniProt P22735); test: Irreversible inhibition of human TG1 using Cbz-Glu-(gamma-p-nitrophenylester)Gly (AL5) as substrate assessed as substrate hydrolysis by measuring observed binding constant incubated for 100 mins by colorimetric assay
# T3 sequence (whole entry): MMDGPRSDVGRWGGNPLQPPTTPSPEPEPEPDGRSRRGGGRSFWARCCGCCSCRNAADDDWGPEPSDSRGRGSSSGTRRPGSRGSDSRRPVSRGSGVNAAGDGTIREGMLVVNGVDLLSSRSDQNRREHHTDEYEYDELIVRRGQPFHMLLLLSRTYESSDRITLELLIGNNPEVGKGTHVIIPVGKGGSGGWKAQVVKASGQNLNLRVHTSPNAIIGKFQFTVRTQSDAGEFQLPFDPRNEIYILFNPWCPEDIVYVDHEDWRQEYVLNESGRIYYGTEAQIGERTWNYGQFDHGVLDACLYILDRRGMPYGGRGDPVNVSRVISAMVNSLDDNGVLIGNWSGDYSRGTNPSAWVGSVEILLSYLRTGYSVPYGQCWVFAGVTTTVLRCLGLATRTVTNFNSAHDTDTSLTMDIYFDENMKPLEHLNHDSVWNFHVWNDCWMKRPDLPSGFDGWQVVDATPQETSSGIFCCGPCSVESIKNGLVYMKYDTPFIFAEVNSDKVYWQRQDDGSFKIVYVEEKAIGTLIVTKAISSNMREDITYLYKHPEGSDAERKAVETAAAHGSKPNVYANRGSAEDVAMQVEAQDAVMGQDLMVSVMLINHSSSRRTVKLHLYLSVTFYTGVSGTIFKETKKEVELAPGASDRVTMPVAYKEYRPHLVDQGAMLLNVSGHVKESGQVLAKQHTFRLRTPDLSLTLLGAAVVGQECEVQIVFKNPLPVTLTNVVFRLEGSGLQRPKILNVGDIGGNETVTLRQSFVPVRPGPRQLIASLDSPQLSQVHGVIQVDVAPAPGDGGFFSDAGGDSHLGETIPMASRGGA
# [5] = molecular target: T2, Protein-glutamine gamma-glutamyltransferase (Homo sapiens); test: Irreversible inhibition of human recombinant tissue transglutaminase expressed in Escherichia coli using Cbz-Glu-(gamma-p-nitrophenylester)Gly (AL5) as substrate assessed as substrate hydrolysis by measuring Kinact/Ki ratio by linear regression analysis
# In short: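 For TG2/AL5 under Kitz–Wilson conditions (100 μM AL5, pH 6.9 MOPS, 25 °C, 405 nm), kinact/KI was taken from simple linear regression of kobs against corrected inhibitor concentration at the lowest inhibitor concentrations.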
# [6] = molecular target: T2, Protein-glutamine gamma-glutamyltransferase (Homo sapiens); test: Irreversible inhibition of human recombinant tissue transglutaminase expressed in Escherichia coli using Cbz-Glu-(gamma-p-nitrophenylester)Gly (AL5) as substrate assessed as substrate hydrolysis by measuring Kinact/Ki ratio incubated for 20 mins by colorimetric analysis
# [7] = molecular target: T4, Coagulation factor XIII A chain (Homo sapiens) (UniProt P00488); test: Reversible inhibition of human factor XIIIa using peptidic FRET-quenched probe A101 as substrate by fluorescence based assay relative to control; details: concentration not given here
# T4 sequence (whole entry): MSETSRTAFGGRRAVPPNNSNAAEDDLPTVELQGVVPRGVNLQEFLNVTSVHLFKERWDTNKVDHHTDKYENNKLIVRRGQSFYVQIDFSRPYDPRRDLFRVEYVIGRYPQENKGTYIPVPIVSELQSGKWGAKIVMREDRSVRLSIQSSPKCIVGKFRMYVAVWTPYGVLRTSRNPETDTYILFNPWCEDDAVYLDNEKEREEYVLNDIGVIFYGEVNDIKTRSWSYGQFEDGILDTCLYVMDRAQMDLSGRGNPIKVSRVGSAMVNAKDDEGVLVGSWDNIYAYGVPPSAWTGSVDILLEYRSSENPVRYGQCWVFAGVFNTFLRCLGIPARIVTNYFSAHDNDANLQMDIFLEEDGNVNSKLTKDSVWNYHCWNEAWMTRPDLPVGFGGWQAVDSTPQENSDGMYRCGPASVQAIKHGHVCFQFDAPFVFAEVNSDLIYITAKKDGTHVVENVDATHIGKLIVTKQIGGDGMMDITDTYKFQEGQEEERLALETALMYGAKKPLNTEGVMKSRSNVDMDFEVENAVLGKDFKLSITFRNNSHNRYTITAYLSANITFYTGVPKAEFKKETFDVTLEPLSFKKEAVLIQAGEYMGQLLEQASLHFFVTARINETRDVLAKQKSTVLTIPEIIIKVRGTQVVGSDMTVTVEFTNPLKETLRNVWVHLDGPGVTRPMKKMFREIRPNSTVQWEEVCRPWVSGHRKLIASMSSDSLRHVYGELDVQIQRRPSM
# [8] = GSH reactivity in aqueous buffer assessed as GSH adduct formation by measuring corrected intrinsic second order rate constant (K2 corrected) by HPLC analysis; assay type: physicochemical
# In short: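 GSH stock diluted to final 15 mM in aqueous buffer (pH 8.0 used, 7.4 too slow), reaction started with inhibitor at final 0.5 mM, 2% v/v DMSO. Incubated at 22 °C and aliquots taken over at least 5–6 half-lives. HPLC with UV 214/254 nm tracked adduct growth and inhibitor loss, fitted mono-exponentially to give pseudo-first-order kobs. kobs was divided by [thiol] and then by the thiolate fraction (pKa 8.7) to give kcorr2. Run in duplicate.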
# [9] = Metabolic stability in human whole blood assessed as half-life at 1 to 5 uM measured upto 120 mins by LC-MS/MS analysis; assay type: ADME, tissue-based; details: dose 1-5 µM
# In short: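 Pooled human whole blood (K3-EDTA) was spiked to 1 or 5 μM compound. Aliquots taken at 0, 15, 30, 60 and 120 min were quenched in acetonitrile with 0.1% formic acid and internal standard, then analysed by LC-MS/MS. Percent parent remaining is the peak-area ratio versus T = 0; half-life comes from an exponential decay fit.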
# [10] = Metabolic stability in pooled cryopreserved human hepatocytes assessed as half-life at 1 uM measured upto 120 mins by LC-MS/MS analysis; assay type: ADME, cell-based, Hepatocyte
# In short: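 Samples were taken at 0, 5, 15, 30, 60 and 120 min, acetonitrile-quenched with internal standard, and analysed by LC-MS/MS. Half-life came from exponential decay of the parent/IS ratio relative to T = 0.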
# [11] = Ratio of Kinact/Ki for inhibition of human tissue transglutaminase assessed as substrate hydrolysis to corrected second order rate constant (K2 corrected) for GSH reactivity in aqueous buffer assessed as GSH adduct formation; assay type: physicochemical
# [12] = molecular target: T1, Protein-glutamine gamma-glutamyltransferase; test: Reversible inhibition of human recombinant tissue transglutaminase expressed in Escherichia coli using Cbz-Glu-(gamma-p-nitrophenylester)Gly (AL5) as substrate assessed as substrate hydrolysis by measuring Ki incubated for 20 mins by colorimetric analysis
# In short: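 For TG2 reversible inhibition, the same AL5 colorimetric assay (MOPS pH 6.9, 7.5 mM CaCl2, 0.25 μM TG2, 405 nm) was run at 100 and 50 μM AL5. Initial rates were taken over the first 10% conversion of the uninhibited control, and 1/v0 was plotted against [I] in a Dixon plot; Ki came from the intersection of the lines.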
Compound,Ki [1] [µM],Kinact [2] [min⁻¹],K [3] [min⁻¹],K [4] [min⁻¹],Ratio [5],Ratio [6],inhibition [7] [%],K [8],half-life at up to 5 µM [9] [h],half-life at 1 µM [10] [h],Ratio [11],Ki [12] [µM]
C=C(Br)C(=O)NCC(=O)N1CCN(C(=O)C23CC4CC(CC(C4)C2)C3)CC1,1.95,4.69,0.497,0.018,2320 10^3/M/min,2410 10^3/M/min,–,–,–,–,–,–
O=C(NCC(=O)N1CCN(C(=O)C23CC4CC(CC(C4)C2)C3)CC1)C(F)Cl (configuration not stated),88.5,1.57,–,–,16 10^3/M/min,17.8 10^3/M/min,–,–,–,–,–,–
C[S+]([O-])CCCCN=C=S (configuration not stated) [SULFORAPHANE],366,0.27,–,–,–,–,–,–,–,–,–,–
O=C(CN=C=S)N1CCN(C(=O)C23CC4CC(CC(C4)C2)C3)CC1,8.83,0.23,–,–,17.7 10^3/M/min,26.3 10^3/M/min,–,–,–,–,–,–
C#CC(=O)NCC(=O)N1CCN(C(=O)C23CC4CC(CC(C4)C2)C3)CC1,70.1,6.83,–,–,87.7 10^3/M/min,97.5 10^3/M/min,–,–,–,–,–,–
C=C(F)C(=O)NCC(=O)N1CCN(C(=O)C23CC4CC(CC(C4)C2)C3)CC1,38.4,1.17,–,–,28.5 10^3/M/min,30.4 10^3/M/min,–,–,–,–,–,–
C/C=C/C(=O)NCC(=O)N1CCN(C(=O)C23CC4CC(CC(C4)C2)C3)CC1,61.8,–,–,–,6.7 10^3/M/min,8.3 10^3/M/min,–,–,–,–,–,–
C=C(Cl)C(=O)NCC(=O)N1CCN(C(=O)C23CC4CC(CC(C4)C2)C3)CC1,2.32,7.28,0.509,0.022,3140 10^3/M/min,3130 10^3/M/min,76,59.387 10^-3/M/min,0.533,1.53,0.053,–
CC(=O)C(=O)NCC(=O)N1CCN(C(=O)C23CC4CC(CC(C4)C2)C3)CC1,–,–,–,–,–,–,–,–,–,–,–,154
C=C(C(=O)NCC(=O)N1CCN(C(=O)C23CC4CC(CC(C4)C2)C3)CC1)C(F)(F)F,30.6,5.22,–,–,209 10^3/M/min,171 10^3/M/min,–,–,–,–,–,–
[N-]=[N+]=CC(=O)NCC(=O)N1CCN(C(=O)C23CC4CC(CC(C4)C2)C3)CC1,26.3,2.82,–,–,95 10^3/M/min,107 10^3/M/min,–,–,–,–,–,–
